Measurements collected from several papers.
Protocols differ between the studies behind these lines.
KCNH2: Voltage-gated inwardly rectifying potassium channel KCNH2 (KCNH2, Homo sapiens, UniProt Q12809)

With CC(C)CC(=O)OC[C@H]1O[C@@](C#N)(c2ccc3c(N)ncnn23)[C@H](O)[C@@H]1O the inhibition was -3% (KCNH2; ligand displacement; 20 µM).
The CC50 of N#C[C@@]1(n2ccc(N)nc2=O)O[C@H](CO)[C@@H](O)[C@H]1O is reported as > 100 µM (Caco-2; cell growth or viability).
CC[C@H](C)CCCCC(=O)N[C@@H](CCN)C(=O)N[C@H](C(=O)N[C@@H](CCN)C(=O)N[C@H]1CCNC(=O)[C@H]([C@@H](C)O)NC(=O)[C@H](CCN)NC(=O)[C@H](CCN)NC(=O)[C@H](CC(C)C)NC(=O)[C@@H](CC(C)C)NC(=O)[C@H](CCN)NC1=O)[C@@H](C)O gave an MRT(0-inf) of 4.88 h (male Sprague-Dawley rat, plasma; subcutaneous, 10 mg/kg).
For COc1ccc(F)cc1C(=O)NCc1ccc(-c2nn([C@@H](C)C(F)(F)F)c(N)c2C(N)=O)cc1, the Tmax was 2.5 h (human, plasma; oral, 200 mg, single dose, fasted).
Cc1cccc(C)c1NC(=O)C1CCCCN1 (centres unmarked) has an inhibition of 19.4% (KCNH2; ion current, inhibitor, patch clamp; 100 µM).
The MRT of CO[C@H]1/C=C/O[C@@]2(C)Oc3c(C)c(O)c4c(O)c(c(/C=N/N5CCN(C6CCCC6)CC5)c(O)c4c3C2=O)NC(=O)/C(C)=C\C=C\[C@H](C)[C@H](O)[C@@H](C)[C@@H](O)[C@@H](C)[C@H](OC(C)=O)[C@@H]1C is reported as 24.4 h (male Sprague-Dawley rat, plasma; intravenous, 10 mg/kg, single dose).
For O=c1nc(NO)ccn1[C@@H]1O[C@H](CO)[C@@H](O)[C@H]1O, the CC50 was > 100 µM (Caco-2; cell growth or viability).
The IC50 of Cc1[nH]c(C)c(S(=O)(=O)Nc2ccc(S(F)(F)(F)(F)F)cc2)c1C(=O)N1CCC(F)(F)C1 is reported as > 30 µM (KCNH2; ion current, inhibitor, patch clamp).
